Reference: ChEMBL document CHEMBL5506026, “New Improved cGMP Analogues to Target Rod Photoreceptor Degeneration” (J Med Chem, 2024)
Activity calls are given as the source filed them. No cut-off for these calls is given here.

What was measured:
661W-A11 [1] = assay: Neuroprotective activity against zaprinast induced mouse 661W-A11 cells assessed as reduction in cell death at 50 uM preincubated for 2 hrs followed by zaprinast addition at 200 uM and measured after 48 hrs by TUNEL assay; assay type: functional, cell-based; details: time 50.0 hrs
Outline: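 661W-A11 cells seeded 20,000/well; 2 h pretreatment with 50 µM compound, then 200 µM zaprinast 48 h. Fixed in 2% paraformaldehyde, permeabilized in citrate/0.1% Triton X-100 on ice, TUNEL (TMR red) 30 min at 37 °C, DAPI counterstain, fluorescence microscopy. Death = TUNEL+ cells/DAPI+ cells. ≥3 biological replicates, mean ± SD.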

661W-A11 [2] = assay: Neuroprotective activity against zaprinast induced mouse 661W-A11 cells assessed as increase in cell viability at 50 uM preincubated for 2 hrs followed by zaprinast addition at 200 uM and measured after 48 hrs by MTT assay; assay type: functional, cell-based; details: time 50.0 hrs
Outline: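 661W-A11 cells seeded 6000/well; 24 h later pretreated 2 h with 50 µM compound, then 200 µM zaprinast 48 h with compound present. MTT 1 mg/mL for 90 min at 37 °C, formazan in isopropanol, OD 570 nm. Viability normalized to matched vehicle (H2O or DMSO) set at 100%. ≥3 biological replicates, mean ± SD.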

[3] = system: Primary photoreceptor cell; assay: Neuroprotective activity in rd1 mouse Primary photoreceptor cells harboring loss of function mutation in Pde6b gene assessed as reduction in cell death at 50 uM administered at day 10 of differentiation and measured after 24 hrs by TUNEL assay; assay type: functional, cell-based
Outline: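 Neurosphere-derived retinal stem cells from rd1 mouse eyes differentiated in vitro into photoreceptors. 50 µM compound or vehicle added on day 10; TUNEL on day 11 (24 h exposure), scored as TUNEL+/DAPI+ nuclei by fluorescence microscopy. ≥3 biological replicates, mean ± SD.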

[4] = Cytotoxicity against mouse 661W-A11 cells assessed as reduction in cell viability at 1 to 1000 uM incubated for 48 hrs by MTT assay; assay type: toxicity, cell-based; details: 661w-a11, 48 h, dose 1-1000 µM
Outline: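 661W-A11 rod-like mouse photoreceptor line (1 mg/mL glucose DMEM, 10% FBS, 37 °C, 5% CO2), seeded 6000 cells/well; next day exposed to scaling concentrations (1 μM to 1 mM) for 48 h in H2O or DMSO vehicle, matched vehicle controls. MTT 1 mg/mL, 90 min at 37 °C; formazan dissolved in isopropanol, OD 570 nm; untreated cells set as 100% viability; at least three biological replicates.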

[5] = Neuroprotective activity against zaprinast induced mouse 661W-A11 cells assessed as increase in cell viability at 1 to 1000 uM preincubated for 2 hrs followed by zaprinast addition at 200 uM and measured after 48 hrs by MTT assay relative to control; assay type: functional; details: dose 1-1000 µM, time 50 hrs
Outline: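 661W-A11 rod-like cells (DMEM 1 mg/mL glucose, 10% FBS, 37 °C, 5% CO2) seeded 6000/well; next day pretreated 2 h with 1 µM–1 mM compound, then 200 µM zaprinast 48 h with compound present. MTT 1 mg/mL, 90 min at 37 °C, formazan in isopropanol, OD 570 nm. EC50 from dose–response curve; ≥3 biological replicates, mean ± SEM.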

Row | SMILES | Activity (661W-A11 [1]) | Activity (661W-A11 [2]) | Activity [3] | Activity [4] | Activity [5]
1 | CCN(CC)CC.O=c1c2nc(Br)n([C@@H]3O[C@@H]4COP(=S)(S)O[C@H]4[C@H]3O)c2nc2[nH]c(-c3ccccc3)cn12 (some centres undefined) | Active | Active | Active | Non-Toxic | –
2 | CCN(CC)CC.O=c1c2nc(Br)n([C@@H]3O[C@@H]4CO[P@](O)(=S)O[C@H]4[C@H]3O)c2nc2[nH]c(-c3ccccc3)cn12 | Active | Active | Active | – | <=70%
3 | O=c1c2nc(Br)n([C@@H]3O[C@@H]4COP(=O)(O)O[C@H]4[C@H]3O)c2nc2[nH]c(-c3ccccc3)cn12 | inactive | inactive | – | – | –
4 | O=c1c2nc(Br)n([C@@H]3O[C@@H]4CO[P@@]([O-])(=S)O[C@H]4[C@H]3O)c2nc2[nH]c(-c3ccccc3)cn12.[Na+] | Active | Active | Active | – | <=70%
